Paper PMC12215028 (Scientific Reports, 2025)

Tests used:
[1] = tested on: A549, H460, H1299, and HCC827 cell lines; assay: MTT assay, statements over all four lines; format: cell-based, human; details: 48 h
Summary of the method: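 H460, H1299 and HCC827 cells were kept in RPMI1640 with 10% FBS at 37 °C and 5% CO₂. A549 cells were plated at 2,500 per well. Cells were exposed to 0–50 µM test compound (final; 3.125–50 µM twofold steps) or DMSO control for 24, 48 and 72 h. MTT was then added for 2 h at 37 °C, formazan was dissolved in DMSO, and OD was read at 570 nm. Data are mean ± standard deviation; IC50 was calculated from viability.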

[2] = tested on: p-EGFR(Y1068); assay: Western blot, NSCLC cell lines; format: cell-based, human; details: A549 and H460 cells; 50 µM
Summary of the method: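 Cells were plated at 150,000 per well and treated with test compound or DMSO for 24 h. They were lysed in RIPA buffer with PMSF, DTT, NaF, Na₃VO₄ and protease inhibitors for 30 min on ice, then spun at 13,000 rpm for 30 min at 4 °C. Protein was quantified by Bradford assay and resolved by SDS-PAGE. Blots were probed with secondary antibodies at 1:5000 for 1 h at RT, detected by chemiluminescence and quantified by densitometry.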

[3] = tested on: A549 cells; assay: Subcutaneous xenograft mouse model; format: in vivo, BALB/c-nude male mice; details: 30 mg/kg
Summary of the method: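 Male BALB/c nude mice aged 6–7 weeks, under isoflurane, received 5 × 10⁶ A549 cells in 50 µL PBS plus 50 µL Matrigel subcutaneously in the flank. Groups of six received vehicle, test compound or reference compound by oral gavage three times weekly for 27 days. Vehicle was Tween 80:PEG400:ethanol:5% glucose 1:6:3:20, at 100 µL per 25 g mouse. Tumors were caliper-measured three times weekly; endpoint was about 1,500 mm³ or distress.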

[4] = tested on: A549 xenograft tumor tissue; assay: H&E staining of xenograft tumor tissue; format: in vivo, BALB/c-nude male mice; details: 30 mg/kg; compared to the vehicle group
Summary of the method: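 A549 cells (5 × 10⁶ in PBS plus Matrigel) were implanted subcutaneously into the flank of male nude mice aged 6–7 weeks. Compound was given by oral gavage three times weekly. Paraffin tumor sections were deparaffinized in xylene and rehydrated through graded ethanol. They were stained with hematoxylin for 30 s, differentiated in acid alcohol (0.3% HCl in 70% ethanol) and stained with eosin for 2 min. Sections were then dehydrated, cleared and mounted, and staining was quantified by image analysis.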

[5] = tested on: p-EGFR; assay: Immunohistochemistry of xenograft tumor tissue; format: in vivo, BALB/c-nude male mice; details: tumor tissues; compared to the vehicle group
Summary of the method: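 Paraffin sections of subcutaneous A549 flank tumors from nude mice were deparaffinized and rehydrated, and peroxidase was blocked with H₂O₂. Antigen retrieval used 0.01 M citrate (pH 6.0) at boiling for 10 min. Sections were blocked in normal goat serum for 1 h at RT, then incubated with anti-p-EGFR (Y1068) at 1:100 overnight at 4 °C. Detection used a biotinylated secondary (1 h, RT), ABC reagent (30 min) and DAB, with hematoxylin counterstain.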

CC(C)=CC(=O)O[C@H]1Cc2cc3ccc(=O)oc3cc2OC1(C)C [decursin]
cytotoxicity [1]: significant cytotoxicity at 50 µM | p-EGFR(Y1068) expression levels [2]: failed to inhibit EGFR phosphorylation | tumor size at the experimental endpoint ([3]; oral gavage three times per week, 27 days, vs vehicle): no statistically significant reduction | body weight changes ([3]; vs control, throughout the experimental period): no significant difference | tumor cell density (H&E) [4]: did not show a significant difference | p-EGFR-positive cells / expression (IHC) [5]: not significantly reduced
